Assay results: ChEMBL document CHEMBL1275311, “Synthesis and vasodilation activity of some novel bis(3-pyridinecarbonitrile) derivatives” (Eur J Med Chem, 2010)

What follows are compounds tested on Thoracic aorta (assay: Vasodilatory activity in Wistar rat thoracic aorta assessed as reduction of norepinephrine hydrochloride-induced vasoconstriction).
Assay type: functional, tissue-based
Outline: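 Isolated rat aorta preparation with contractile response recorded. Compounds were dissolved in DMSO, with vehicle-only controls run at the same DMSO concentrations. Relaxation was plotted against compound concentration (mM) to give concentration–response curves, and IC50 was calculated by the best-fit line technique.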

SMILES | IC50 [µM]
COc1nc(-c2cccs2)cc(-c2ccccc2OCCOc2ccccc2-c2cc(-c3cccs3)nc(OC)c2C#N)c1C#N | 1270
COc1nc(-c2ccccc2)cc(-c2ccccc2OCCOc2ccccc2-c2cc(-c3ccccc3)nc(OC)c2C#N)c1C#N | 1050
CCOc1nc(-c2ccccc2)cc(-c2ccccc2OCCOc2ccccc2-c2cc(-c3ccccc3)nc(OCC)c2C#N)c1C#N | 862
COc1nc(-c2ccc(F)cc2)cc(-c2ccccc2OCCOc2ccccc2-c2cc(-c3ccc(F)cc3)nc(OC)c2C#N)c1C#N | 517
COc1nc(-c2ccc(C)cc2)cc(-c2ccccc2OCCOc2ccccc2-c2cc(-c3ccc(C)cc3)nc(OC)c2C#N)c1C#N | 795

Next, values leading:

IC50 [µM] | SMILES
470 | CCOc1nc(-c2ccc(F)cc2)cc(-c2ccccc2OCCOc2ccccc2-c2cc(-c3ccc(F)cc3)nc(OCC)c2C#N)c1C#N
622 | CCOc1nc(-c2ccc(Cl)cc2)cc(-c2ccccc2OCCOc2ccccc2-c2cc(-c3ccc(Cl)cc3)nc(OCC)c2C#N)c1C#N
865 | CCOc1nc(-c2cccs2)cc(-c2ccccc2OCCOc2ccccc2-c2cc(-c3cccs3)nc(OCC)c2C#N)c1C#N
970 | CCOc1nc(-c2ccc(O)cc2)cc(-c2ccccc2OCCOc2ccccc2-c2cc(-c3ccc(O)cc3)nc(OCC)c2C#N)c1C#N
665 | COc1nc(-c2ccc(Cl)cc2)cc(-c2ccccc2OCCOc2ccccc2-c2cc(-c3ccc(Cl)cc3)nc(OC)c2C#N)c1C#N
696 | CCOc1nc(-c2ccc(OC)cc2)cc(-c2ccccc2OCCOc2ccccc2-c2cc(-c3ccc(OC)cc3)nc(OCC)c2C#N)c1C#N
890 | COc1ccc(-c2cc(-c3ccccc3OCCOc3ccccc3-c3cc(-c4ccc(OC)cc4)nc(OC)c3C#N)c(C#N)c(OC)n2)cc1
